# Assay results: ChEMBL document CHEMBL1152989, “Results of a double-blind, randomized trial of ceftobiprole treatment of complicated skin and skin structure infections caused by gram-positive bacteria” (Antimicrob Agents Chemother, 2008)
# What was measured:
# Staphylococcus aureus [1] = assay: Antibacterial activity against methicillin-resistant Staphylococcus aureus infected in human with infections extending to fascia or muscle assessed as cure rate at test-of-cure visit; type: functional, Muscle tissue
# Homo sapiens [2] = species: Homo sapiens; assay: Toxicity in methicillin-resistant Staphylococcus aureus-infected human with complicated skin and skin structure infection assessed as nausea; type: organism-based; details: in vivo
# Method in brief: (§1)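 Safety population: randomized patients given at least one dose of IV study drug (500 mg every 12 h, 1-h infusion, 7–14 days) or vancomycin 1 g every 12 h, double-blind. Adverse events, including deaths, were recorded during treatment and follow-up. Laboratory values were compared between baseline and end of therapy.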
# Homo sapiens [3] = species: Homo sapiens; assay: Toxicity in methicillin-resistant Staphylococcus aureus-infected human with complicated skin and skin structure infection assessed as vomiting; type: organism-based; details: in vivo; method in brief: as §1
# Homo sapiens [4] = species: Homo sapiens; assay: Toxicity in methicillin-resistant Staphylococcus aureus-infected human with complicated skin and skin structure infection assessed as dysgeusia; type: organism-based; details: in vivo; method in brief: as §1
# Homo sapiens [5] = species: Homo sapiens; assay: Toxicity in methicillin-resistant Staphylococcus aureus-infected human with complicated skin and skin structure infection assessed as diarrhea; type: organism-based; details: in vivo; method in brief: as §1
# Homo sapiens [6] = species: Homo sapiens; assay: Toxicity in methicillin-resistant Staphylococcus aureus-infected human with complicated skin and skin structure infection assessed as constipation; type: organism-based; details: in vivo; method in brief: as §1
# Homo sapiens [7] = species: Homo sapiens; assay: Toxicity in methicillin-resistant Staphylococcus aureus-infected human with complicated skin and skin structure infection assessed as headache; type: organism-based; details: in vivo; method in brief: as §1
# Homo sapiens [8] = species: Homo sapiens; assay: Toxicity in methicillin-resistant Staphylococcus aureus-infected human with complicated skin and skin structure infection assessed as dizziness; type: organism-based; details: in vivo; method in brief: as §1
# Homo sapiens [9] = species: Homo sapiens; assay: Toxicity in methicillin-resistant Staphylococcus aureus-infected human with complicated skin and skin structure infection assessed as rash; type: organism-based; details: in vivo; method in brief: as §1
# Homo sapiens [10] = species: Homo sapiens; assay: Toxicity in methicillin-resistant Staphylococcus aureus-infected human with complicated skin and skin structure infection assessed as pruritus; type: organism-based; details: in vivo; method in brief: as §1
# Homo sapiens [11] = species: Homo sapiens; assay: Toxicity in methicillin-resistant Staphylococcus aureus-infected human assessed as death; type: organism-based; details: in vivo; method in brief: as §1
# Staphylococcus aureus [12] = assay: Antibacterial activity against methicillin-resistant Staphylococcus aureus infected in human with complicated skin and skin structure infection assessed as cure rate at test-of-cure visit; type: functional
# Staphylococcus aureus [13] = assay: Antibacterial activity against methicillin-susceptible Staphylococcus aureus; type: functional
# Method in brief: (§2)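 Duplicate baseline isolates from the infection site were tested centrally for susceptibility on customized TREK broth panels by CLSI methods. Identification was by coagulase and API testing. Staphylococci were typed for mecA and PVL genes by multiplex analysis.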
# Staphylococcus aureus [14] = assay: Antibacterial activity against methicillin-susceptible Staphylococcus aureus infected in human with complicated skin and skin structure infection assessed as cure rate at test-of-cure visit; type: functional
# Staphylococcus aureus [15] = assay: Antibacterial activity against methicillin-resistant Staphylococcus aureus; type: functional; method in brief: as §2
# Staphylococcus aureus [16] = assay: Antibacterial activity against methicillin-resistant Staphylococcus aureus clinical isolate; type: functional; method in brief: as §2
# Staphylococcus aureus [17] = assay: Antibacterial activity against methicillin-resistant Staphylococcus aureus infected in human with complicated skin and skin structure infection assessed as cure rate at test-of-cure visit in presence of C-reactive protein; type: functional
# Staphylococcus aureus [18] = assay: Antibacterial activity against methicillin-resistant Staphylococcus aureus PVL positive isolate infected in human with complicated skin and skin structure infection assessed as cure rate at test-of-cure visit; type: functional
compound,measurement,setting,value
Nc1nc(/C(=N/O)C(=O)N[C@@H]2C(=O)N3C(C(=O)O)=C(/C=C4\CCN([C@@H]5CCNC5)C4=O)CS[C@H]23)ns1 [CEFTOBIPROLE],Activity,Staphylococcus aureus [1],90.5%
same,Activity,Homo sapiens [2],14%
same,Activity,Homo sapiens [3],7%
same,Activity,Homo sapiens [4],8%
same,Activity,Homo sapiens [5],5%
same,Activity,Homo sapiens [6],4%
same,Activity,Homo sapiens [7],7%
same,Activity,Homo sapiens [8],4%
same,Activity,Homo sapiens [9],2%
same,Activity,Homo sapiens [10],3%
same,Activity,Homo sapiens [11],Non-toxic
same,Activity,Staphylococcus aureus [12],91.8%
same,MIC50,Staphylococcus aureus [13],0.25 µg/mL
same,MIC90,Staphylococcus aureus [13],0.5 µg/mL
same,Activity,Staphylococcus aureus [14],96%
same,MIC90,Staphylococcus aureus [15],≤ 2 µg/mL
same,MIC50,Staphylococcus aureus [16],0.5 µg/mL
same,MIC90,Staphylococcus aureus [16],2 µg/mL
same,Activity,Staphylococcus aureus [17],86.9%
same,Activity,Staphylococcus aureus [18],93.1%
CN[C@H](CC(C)C)C(=O)N[C@H]1C(=O)N[C@@H](CC(N)=O)C(=O)N[C@H]2C(=O)N[C@H]3C(=O)N[C@H](C(=O)N[C@H](C(=O)O)c4cc(O)cc(O)c4-c4cc3ccc4O)[C@H](O)c3ccc(c(Cl)c3)Oc3cc2cc(c3O[C@@H]2O[C@H](CO)[C@@H](O)[C@H](O)[C@H]2O[C@H]2C[C@](C)(N)[C@H](O)[C@H](C)O2)Oc2ccc(cc2Cl)[C@H]1O [VANCOMYCIN],Activity,Staphylococcus aureus [1],85.7%
same,Activity,Homo sapiens [2],8%
same,Activity,Homo sapiens [3],4%
same,Activity,Homo sapiens [4],1%
same,Activity,Homo sapiens [5],4%
same,Activity,Homo sapiens [6],3%
same,Activity,Homo sapiens [7],6%
same,Activity,Homo sapiens [8],2%
same,Activity,Homo sapiens [9],3%
same,Activity,Homo sapiens [10],6%
same,Activity,Staphylococcus aureus [12],90%
same,MIC50,Staphylococcus aureus [13],0.5 µg/mL
same,MIC90,Staphylococcus aureus [13],1 µg/mL
same,Activity,Staphylococcus aureus [14],96.4%
same,MIC50,Staphylococcus aureus [16],0.5 µg/mL
same,MIC90,Staphylococcus aureus [16],1 µg/mL
same,Activity,Staphylococcus aureus [17],87.5%
same,Activity,Staphylococcus aureus [18],84.6%
